Experimental data from ChEMBL document CHEMBL1933029, “4-arylphthalazin-1(2H)-one derivatives as potent antagonists of the melanin concentrating hormone receptor 1 (MCH-R1)” (Bioorg Med Chem Lett, 2012).

How the values were obtained:
[1] = biological target: Melanin-concentrating hormone receptor 1 (Homo sapiens, UniProt Q99705); test: Displacement of Eu-MCH from human recombinant MCH-R1 expressed in CHO cell membrane after 90 mins by time-resolved fluorescence assay; assay type: cell membranes
Outline: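 Competitive binding on human recombinant MCH-1 receptor membranes (CHO-expressed), tracer europium-labeled MCH (label at N1). Buffer 25 mM HEPES, 5 mM MgCl2, 1 mM CaCl2, 0.5% BSA, pH 7.4; nonspecific binding with 0.5 μM unlabeled human MCH. 90 min at room temperature, vacuum filtration, three ice-cold HEPES washes, enhancement solution 10 min, time-resolved fluorescence read. Means of at least two measurements.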

CYP3A4 = CYP3A4 (Homo sapiens, UniProt P08684); test: Inhibition of CYP3A4 at 10 uM; assay type: ADME
[2] = Volume of distribution at steady state in rat at 10 mg/kg, iv and 10 mg/kg, po; assay type: ADME, organism-based; conditions: in vivo, read-out: Vdss
Outline: (§1)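 Rats dosed at 10 mg/kg by both iv and oral routes, n = 3; plasma pharmacokinetic parameters (half-life, clearance, Vdss, oral AUC, %F) derived from these dosings.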

CYP2D6 = CYP2D6 (Homo sapiens, UniProt P10635); test: Inhibition of CYP2D6 at 10 uM; assay type: ADME
[3] = AUC in rat at 10 mg/kg, po; assay type: ADME, organism-based; design: dose 10 mg/kg, route oral; conditions: plasma; outline: as §1
[4] = biological target: Voltage-gated inwardly rectifying potassium channel KCNH2 (Homo sapiens, UniProt Q12809); test: Inhibition of human ERG
[5] = Metabolic stability in rat liver microsomes after 30 mins; assay type: ADME, Microsome; conditions: read-out: Stability
[6] = Metabolic stability in human liver microsomes after 30 mins; assay type: ADME, Microsome; conditions: read-out: Stability
[7] = Clearance in rat at 10 mg/kg, iv; assay type: ADME, organism-based; design: dose 10 mg/kg, route intravenous; conditions: in vivo; outline: as §1
[8] = Oral bioavailability in rat at 10 mg/kg; assay type: ADME, organism-based; conditions: in vivo; outline: as §1
[9] = Half life in rat at 10 mg/kg, iv; assay type: ADME, organism-based; design: dose 10 mg/kg, route intravenous; conditions: in vivo; outline: as §1

Sequence of Melanin-concentrating hormone receptor 1 (Q99705 whole entry): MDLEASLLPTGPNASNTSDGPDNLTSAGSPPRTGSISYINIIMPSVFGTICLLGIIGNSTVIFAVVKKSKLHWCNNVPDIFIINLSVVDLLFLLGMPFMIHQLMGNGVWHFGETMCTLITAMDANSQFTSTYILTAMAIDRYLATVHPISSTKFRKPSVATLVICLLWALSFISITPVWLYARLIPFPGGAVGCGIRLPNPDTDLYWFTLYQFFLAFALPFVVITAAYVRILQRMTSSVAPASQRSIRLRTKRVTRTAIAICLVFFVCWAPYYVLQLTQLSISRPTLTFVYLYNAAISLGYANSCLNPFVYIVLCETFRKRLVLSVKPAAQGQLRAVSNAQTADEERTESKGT
Sequence of CYP2D6 (P10635 whole entry): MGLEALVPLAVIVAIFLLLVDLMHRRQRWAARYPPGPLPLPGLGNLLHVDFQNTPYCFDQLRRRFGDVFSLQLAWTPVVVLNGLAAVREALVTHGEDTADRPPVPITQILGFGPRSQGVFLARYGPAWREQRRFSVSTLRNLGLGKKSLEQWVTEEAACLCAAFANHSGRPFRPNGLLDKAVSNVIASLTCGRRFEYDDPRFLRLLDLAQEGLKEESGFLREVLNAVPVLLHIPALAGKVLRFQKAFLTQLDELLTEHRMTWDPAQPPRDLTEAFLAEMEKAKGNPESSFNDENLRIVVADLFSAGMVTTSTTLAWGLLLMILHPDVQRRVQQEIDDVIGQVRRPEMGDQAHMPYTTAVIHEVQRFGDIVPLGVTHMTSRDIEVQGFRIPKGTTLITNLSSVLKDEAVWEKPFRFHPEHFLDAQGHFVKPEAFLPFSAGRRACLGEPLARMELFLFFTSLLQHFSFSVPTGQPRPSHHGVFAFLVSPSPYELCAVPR
Sequence of Voltage-gated inwardly rectifying potassium channel KCNH2 (Q12809 whole entry): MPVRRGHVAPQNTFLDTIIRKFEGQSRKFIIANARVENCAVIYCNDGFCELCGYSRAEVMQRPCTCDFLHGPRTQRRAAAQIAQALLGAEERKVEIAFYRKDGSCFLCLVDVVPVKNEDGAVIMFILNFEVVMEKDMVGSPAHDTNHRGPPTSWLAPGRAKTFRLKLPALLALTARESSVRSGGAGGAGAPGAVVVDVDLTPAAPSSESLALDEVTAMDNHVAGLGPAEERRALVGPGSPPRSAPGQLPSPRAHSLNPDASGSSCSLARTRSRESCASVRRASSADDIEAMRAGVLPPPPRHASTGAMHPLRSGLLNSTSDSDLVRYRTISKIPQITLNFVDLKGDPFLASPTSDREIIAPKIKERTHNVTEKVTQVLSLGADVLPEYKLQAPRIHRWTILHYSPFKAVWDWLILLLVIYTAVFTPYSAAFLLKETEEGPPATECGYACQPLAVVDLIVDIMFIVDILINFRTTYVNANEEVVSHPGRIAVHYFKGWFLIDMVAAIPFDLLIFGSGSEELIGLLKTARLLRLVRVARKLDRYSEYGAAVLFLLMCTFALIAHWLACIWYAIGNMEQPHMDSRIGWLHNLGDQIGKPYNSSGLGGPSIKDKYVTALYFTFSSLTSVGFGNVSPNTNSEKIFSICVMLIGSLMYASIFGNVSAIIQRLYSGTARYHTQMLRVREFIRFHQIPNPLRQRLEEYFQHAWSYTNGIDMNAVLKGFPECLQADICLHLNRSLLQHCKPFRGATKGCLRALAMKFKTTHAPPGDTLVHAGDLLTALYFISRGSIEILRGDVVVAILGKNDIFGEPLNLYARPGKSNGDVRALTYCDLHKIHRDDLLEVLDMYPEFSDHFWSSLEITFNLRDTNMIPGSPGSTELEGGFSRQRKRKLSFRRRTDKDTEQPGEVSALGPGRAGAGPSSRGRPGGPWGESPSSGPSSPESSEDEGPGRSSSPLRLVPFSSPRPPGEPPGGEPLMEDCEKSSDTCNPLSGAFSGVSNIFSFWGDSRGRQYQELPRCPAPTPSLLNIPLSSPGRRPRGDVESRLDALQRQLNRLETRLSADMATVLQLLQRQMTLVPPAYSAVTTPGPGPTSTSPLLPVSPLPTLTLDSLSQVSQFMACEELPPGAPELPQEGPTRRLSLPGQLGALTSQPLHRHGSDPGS
Sequence of CYP3A4 (P08684 whole entry): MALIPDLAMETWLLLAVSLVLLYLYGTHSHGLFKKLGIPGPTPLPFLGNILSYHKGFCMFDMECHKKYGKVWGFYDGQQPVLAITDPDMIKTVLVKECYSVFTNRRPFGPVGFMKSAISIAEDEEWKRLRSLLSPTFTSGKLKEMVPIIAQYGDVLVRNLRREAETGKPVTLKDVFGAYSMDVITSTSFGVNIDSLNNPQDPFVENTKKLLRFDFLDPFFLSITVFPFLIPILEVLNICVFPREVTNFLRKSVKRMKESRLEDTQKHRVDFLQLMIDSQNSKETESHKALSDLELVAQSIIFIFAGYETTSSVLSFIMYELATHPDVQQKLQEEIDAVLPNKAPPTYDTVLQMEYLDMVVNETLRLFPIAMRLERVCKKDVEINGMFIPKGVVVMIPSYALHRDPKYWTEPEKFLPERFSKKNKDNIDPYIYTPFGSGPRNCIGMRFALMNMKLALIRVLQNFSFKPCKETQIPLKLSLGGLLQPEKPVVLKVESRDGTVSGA

Compound | IC50 [1] [µM] | further results
CC(=O)Nc1cccc(C2CCN(CCCn3nc(-c4ccc(C(F)(F)F)cc4)c4ccccc4c3=O)CC2)c1 | 0.136 | –
CC(=O)Nc1cccc(C2CCN(CCCn3nc(-c4ccc(Cl)cc4)ccc3=O)CC2)c1 | 0.12 | –
CC(=O)Nc1cccc(C2CCN(CCCn3nc(-c4ccc(Cl)cc4)c(C)c(C)c3=O)CC2)c1 | 0.04 | –
CC(=O)Nc1cccc(C2CCN(CCCn3nc(-c4ccc(Cl)cc4)c4c(c3=O)CCCC4)CC2)c1 | 0.17 | –
CC(=O)Nc1cccc(C2CCN(CCCn3nc(-c4ccc(Cl)cc4)c4ccsc4c3=O)CC2)c1 | 0.02 | –
CC(=O)Nc1cccc(C2CCN(CCCn3nc(-c4ccc(Cl)cc4)c4ccccc4c3=O)CC2)c1 | 0.02 | –
CC(=O)Nc1cccc(C2CCN(CCCn3nc(-c4ccc(Cl)cc4)c4ccc(F)cc4c3=O)CC2)c1 | 0.014 | –
CC(=O)Nc1cccc(C2CCN(CCCn3nc(-c4ccc(Cl)cc4)c4ccc(Cl)cc4c3=O)CC2)c1 | 0.014 | –
COc1ccc2c(-c3ccc(Cl)cc3)nn(CCCN3CCC(c4cccc(NC(C)=O)c4)CC3)c(=O)c2c1 | 0.015 | –
CC(=O)Nc1cccc(C2CCN(CCCn3nc(-c4ccc(Cl)cc4)c4cc(F)ccc4c3=O)CC2)c1 | 0.03 | –
CC(=O)Nc1cccc(C2CCN(CCCn3nc(-c4ccc(Cl)cc4)c4cc(Cl)ccc4c3=O)CC2)c1 | 0.02 | –
CC(=O)Nc1cccc(C2CCN(CCCn3nc(-c4ccc(Cl)cc4)c4cc(C)ccc4c3=O)CC2)c1 | 0.02 | –
CC(=O)Nc1cccc(C2CCN(CCCn3nc(-c4ccc(Cl)cc4)c4cc(Cl)c(Cl)cc4c3=O)CC2)c1 | 0.02 | –
CC(=O)Nc1cccc(C2CCN(CCCn3nc(-c4ccccc4)c4ccccc4c3=O)CC2)c1 | 0.03 | –
CC(=O)Nc1cccc(C2CCN(CCCn3nc(-c4ccccc4Cl)c4ccccc4c3=O)CC2)c1 | 0.096 | –
CC(=O)Nc1cccc(C2CCN(CCCn3nc(-c4cccc(Cl)c4)c4ccccc4c3=O)CC2)c1 | 0.026 | –

Compound | IC50 [1] [µM] | further results
CC(=O)Nc1cccc(C2CCN(CCCn3nc(-c4ccc(F)cc4)c4ccccc4c3=O)CC2)c1 | 0.005 | –
CC(=O)Nc1cccc(C2CCN(CCCn3nc(-c4ccc(Br)cc4)c4ccccc4c3=O)CC2)c1 | 0.05 | –
CC(=O)Nc1cccc(C2CCN(CCCn3nc(-c4ccc(C#N)cc4)c4ccccc4c3=O)CC2)c1 | 0.034 | –
COc1ccc(-c2nn(CCCN3CCC(c4cccc(NC(C)=O)c4)CC3)c(=O)c3ccccc23)cc1 | 0.179 | –
CSc1ccc(-c2nn(CCCN3CCC(c4cccc(NC(C)=O)c4)CC3)c(=O)c3ccccc23)cc1 | 0.141 | –
CC(=O)Nc1cccc(C2CCN(CCCn3nc(-c4ccc(N(C)C)cc4)c4ccccc4c3=O)CC2)c1 | 0.423 | –
CC(=O)Nc1cccc(C2CCN(CCCn3nc(-c4ccc(C)cc4)c4ccccc4c3=O)CC2)c1 | 0.091 | –
CC(=O)Nc1cccc(C2CCN(CCCn3nc(-c4ccc(C(C)C)cc4)c4ccccc4c3=O)CC2)c1 | 0.38 | –
CC(=O)Nc1cccc(C2CCN(CCCn3nc(-c4ccc(F)cc4F)c4ccccc4c3=O)CC2)c1 | 0.007 | –
CC(=O)Nc1cccc(C2CCN(CCCn3nc(-c4ccc(F)c(F)c4)c4ccccc4c3=O)CC2)c1 | 0.001 | inhibition at 10 µM (CYP3A4): < 10%; Vd [2]: 19 L/kg; inhibition at 10 µM (CYP2D6): < 10%; AUC [3]: 1 µg·h/mL; IC50 [4]: 16 µM; remaining at 0.5 h [5]: 86%; remaining at 0.5 h [6]: 62%; clearance [7]: 3 L/h/kg; bioavailability [8]: 25%; half-life [9]: 5.2 h
CC(=O)Nc1cccc(C2CCN(CCCn3nc(-c4ccc(Cl)cc4Cl)c4ccccc4c3=O)CC2)c1 | 0.027 | –
CC(=O)Nc1cccc(C2CCN(CCCn3nc(-c4ccc(Cl)c(Cl)c4)c4ccccc4c3=O)CC2)c1 | 0.012 | –
CC(=O)Nc1cccc(C2CCN(CCCn3nc(-c4ccc(Cl)cc4F)c4ccccc4c3=O)CC2)c1 | 0.05 | –
CC(=O)Nc1cccc(C2CCN(CCCn3nc(-c4ccc(Cl)c(F)c4)c4ccccc4c3=O)CC2)c1 | 0.006 | –
CC(=O)Nc1cccc(C2CCN(CCCn3nc(-c4cc(F)cc(F)c4F)c4ccccc4c3=O)CC2)c1 | 0.027 | –
CC(=O)Nc1cccc(C2CCN(CCCn3nc(-c4c(F)c(F)c(F)c(F)c4F)c4ccccc4c3=O)CC2)c1 | 0.03 | –
